# Compounds with a hit are over-represented: about 2.4% of the library has one in this group of screens.
# ARNT TACC3 PPI – disruptors of human ARNT/TACC3 interaction | Q9Y6A5 | AlphaScreen His-ARNT PAS-B/GST-TACC3 binding, luminescence; TACC3 fragment carries E629A point mutation | inhibition, % at 9.99 µM | hit rate 0.66% among 390,000;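 active = mean inhibition of replicates at least 50% and at least half of replicates each reaching 50%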;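 also: 0% = complete ARNT plus TACC3 wells and 100% = ARNT alone without TACC3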
# S100A4 inh HTS – S100A4-myosin IIA interaction inhibition | AID 652163 | inhibition, % at 10.7 µM | S100A4/TAMRA-MyoIIA peptide fluorescence polarization | hit rate 0.14% among 360,000 | P26447;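 active = mean inhibition of at least 70% across replicates, with every replicate also reaching that level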
#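 Material: human S100A4 monomer with TAMRA-labelled myosin IIA peptide; buffer or medium: HEPES pH 7.2 with CaCl2, KCl, NaCl, DTT, Triton; compound dosing: one concentration per compound; schedule: 5 min incubation before reading; benchmarks: neutral control DMSO, positive control TFP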
# CASP6 VEID inh – blocks human caspase-6 cleavage activity | P55212 | purified caspase-6, Z-VEID-R110 cleavage fluorescence | inhibition, % at 12.5 µM | hit rate 0.53% among 350,000;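 active = mean inhibition across replicates at least about 35%, with every replicate also reaching that limit, limit read from the data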;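 also: 0% = median of neutral control wells and 100% = no fluorescence left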
# Ecoli rRNA inh – selective bacterial rRNA inhibition in E. coli; E. coli WT GFP vs humanized-ribosome RFP mutants, fluorescence, 24 h; stronger effect = lower value; DMSO median 0, no signal -100; GFP signal change (wild-type ribosome), % (concentration not given with the values); hit rate 1.6% among 350,000; AID 720706;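 active = significant combined selectivity score with lowered wild-type GFP, culture density cut under 30%, mutant RFP and density less affected; inactive = any of these conditions unmet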
# PGC1a acetyl inh – lowers PGC1a acetylation signal in U2OS cells; AlphaScreen anti-acetyl-lysine; with virally co-expressed GCN5 acetyltransferase; inhibition, % at 15.6 µM; hit rate 0.17% among 350,000;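 active = every replicate shows inhibition of at least 40%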;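 also: 0% = neutral control wells and 100% = positive control wells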
# ERAP1 HTS inh – ERAP1 (human) enzyme inhibition. hit rate 0.15% among 340,000. recombinant ERAP1, Leu-AMC fluorescence, 60 min. AID 652197. inhibition, % at 10.7 µM;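 active = mean replicate inhibition of at least 30%, or all replicates individually reaching that 30% level; inactive = mean below 30% and not every replicate reaching it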;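 also: 0% = neutral control wells and 100% = L-leucinethiol positive control wells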
# Target sequence (Q9NZ08 whole entry, looked up): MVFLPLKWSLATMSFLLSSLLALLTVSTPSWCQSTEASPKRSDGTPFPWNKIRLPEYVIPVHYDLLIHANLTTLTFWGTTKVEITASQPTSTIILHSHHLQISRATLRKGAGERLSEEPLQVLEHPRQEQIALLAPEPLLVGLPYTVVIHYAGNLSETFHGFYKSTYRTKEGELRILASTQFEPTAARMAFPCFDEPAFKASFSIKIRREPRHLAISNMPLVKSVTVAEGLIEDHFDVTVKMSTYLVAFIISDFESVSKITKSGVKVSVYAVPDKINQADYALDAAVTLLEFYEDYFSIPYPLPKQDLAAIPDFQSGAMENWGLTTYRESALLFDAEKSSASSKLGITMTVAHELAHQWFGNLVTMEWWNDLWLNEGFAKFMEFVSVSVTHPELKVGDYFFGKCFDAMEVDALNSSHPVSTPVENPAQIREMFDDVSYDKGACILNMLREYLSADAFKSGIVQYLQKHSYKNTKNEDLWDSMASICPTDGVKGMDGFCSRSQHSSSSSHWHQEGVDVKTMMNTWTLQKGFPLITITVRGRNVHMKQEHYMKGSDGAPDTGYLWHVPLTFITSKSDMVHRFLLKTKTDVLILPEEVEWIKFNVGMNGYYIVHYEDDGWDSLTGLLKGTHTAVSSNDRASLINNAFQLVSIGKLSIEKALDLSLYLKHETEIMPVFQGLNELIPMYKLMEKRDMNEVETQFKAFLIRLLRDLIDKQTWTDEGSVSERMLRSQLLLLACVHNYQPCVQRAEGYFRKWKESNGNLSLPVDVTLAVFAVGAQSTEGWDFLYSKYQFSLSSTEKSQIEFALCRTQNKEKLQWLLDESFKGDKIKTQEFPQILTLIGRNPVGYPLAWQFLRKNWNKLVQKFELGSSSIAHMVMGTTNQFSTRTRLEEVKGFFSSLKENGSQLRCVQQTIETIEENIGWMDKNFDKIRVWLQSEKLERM
# The depositor's hits bear a star; nt = not tested or not shown.
SMILES,ARNT TACC3 PPI,S100A4 inh HTS,CASP6 VEID inh,Ecoli rRNA inh,PGC1a acetyl inh,ERAP1 HTS inh
CN(CCOCCOc1ccc(Cl)cc1Br)Cc1ccccc1,-2,-18,-2,-37*,-2,10
Cc1ccc(S(=O)(=O)NCC[C@H]2CC[C@@H](NC(=O)Nc3ccccc3F)[C@H](CO)O2)cc1,-9,1,-1,1,-1,3
O=C1C=C(NCc2ccco2)CCC1,-1,2,3,2,-3,2
CC(CNCCCn1cnc2c(OCc3ccccc3)ncnc21)c1ccccc1 (stereo not drawn),7,-3,-2,-17*,-7,nt
CN(C)CC(=O)N1[C@@H](C#N)[C@@H](c2ccccc2-c2ccc(C(=O)N(C)C)cc2)[C@@H]1CO,nt,0,-2,3,-1,-2
COc1ccc(C(=O)Nc2ccc3c(c2)OC[C@H](C)NC[C@@H](C)[C@@H](OC)CN(C)C3=O)cc1,9,-3,-7,-2,1,-2
CS(=O)(=O)c1cccc(-c2nnc(NC(=O)c3ccc4ncsc4c3)o2)c1,4,-1,-1,3,nt,-7
COc1ccc2[nH]cc(CCNC(=O)Nc3ccccc3)c2c1,11,21,2,-8,nt,-1
C[C@H](CO)N1C[C@H](C)[C@H](CN(C)CC2CC2)Oc2cc(C#Cc3ccc(F)cc3)ccc2S1(=O)=O,5,5,-4,1,-41,7
COc1cccc(S(=O)(=O)N2[C@@H]3CNC[C@H]2C3c2ccc(-c3ccc(C(=O)N(C)C)cc3)cc2)c1 (stereo partly drawn),nt,-2,0,5,0,-1
COc1ccc2c3c([nH]c2c1)[C@@H](CO)N(C(=O)C1CCCCC1)CC31CCN(C)CC1,nt,nt,nt,2,nt,nt
COc1ccc(-c2csc(NC(=O)CCNC(=O)c3ccco3)n2)cc1,nt,-2,0,-10,2,-1
O=[N+]([O-])c1c(NCCCO)cc(Sc2nc3ccccc3s2)c2nonc12,4,-6,12,5,58*,-4
CCCNC(=O)N1[C@@H](CO)[C@H](c2ccccc2)C12CN(C(=O)c1cccnc1)C2,nt,nt,nt,2,nt,nt
Cc1ccc(NC(=O)CN2C(=O)S/C(=C\c3ccc(OCC(=O)O)c(Br)c3)C2=O)cc1,12,-8,12,6,6,0
COc1cc([N+](=O)[O-])cc(/C=N/NC(=O)c2ccc(C)nc2)c1O,65*,nt,nt,nt,3,nt
C[C@H](CO)N1C[C@H](C)[C@H](CN(C)Cc2ccc(C(F)(F)F)cc2)OCCCC[C@H](C)Oc2ccc(NS(=O)(=O)c3ccccc3)cc2C1=O,13,9,0,-3,1,-2
CCOc1ccc(NC(=S)NCc2cccnc2)cc1,6,0,-1,-20*,-3,3
COCC#Cc1cnc2c(c1)C(=O)N([C@H](C)CO)C[C@H](C)[C@H](CN(C)C)O2,-1,12,-2,4,-1,2
C[C@@H]1CN([C@@H](C)CO)C(=O)c2cc(NS(=O)(=O)c3ccccc3)ccc2O[C@@H](C)CCCCO[C@H]1CN(C)C(=O)Nc1ccc(C(F)(F)F)cc1,nt,-11,-2,1,-10,1
O=C(C[C@H]1CC[C@@H]2[C@H](COC[C@@H](O)CN2C(=O)c2ccncc2)O1)NC1Cc2ccccc2C1,15,-5,-2,8,13,3
C[C@@H]1CN(C)C(=O)c2cccc(N(C)C)c2O[C@H]1CN(C)C(=O)OC(C)(C)C,nt,nt,nt,-3,nt,nt
O=C(c1ccc(Cl)c(S(=O)(=O)N2CCCCCC2)c1)N1CCN(c2ccccc2O)CC1,-1,-18,0,-44*,-7,-1
CCC(C(=O)NCc1ccccc1)n1c(-c2ccc3c(c2)CCO3)nc2ccccc21 (stereo not drawn),nt,-4,-1,-31,nt,-2
CCc1ccc(S(=O)(=O)/N=C2\C=C(NS(=O)(=O)c3ccccc3)C(=O)c3ccccc32)cc1,19,-5,49*,-4,nt,3
SMILES,ARNT TACC3 PPI,S100A4 inh HTS,CASP6 VEID inh,Ecoli rRNA inh,PGC1a acetyl inh,ERAP1 HTS inh
Nc1nc(-c2cc(O)ccc2[N+](=O)[O-])cc(-c2ccccc2)c1[N+](=O)[O-],17,7,47*,-4,3,0
CCCCn1c(=N)n(CC(=O)c2ccc(OC)cc2)c2ccccc21,nt,3,6,-43*,nt,-4
CCCc1nc2oc3ccccc3c(=O)c2c(=O)n1-c1ccccc1,nt,-3,4,-30*,-1,-2
O=C(Cn1ncc(Cl)c(Cl)c1=O)N1CCN(S(=O)(=O)c2ccc3ccccc3c2)CC1,3,nt,nt,nt,77*,nt
Cc1cccc(-c2ccc([C@@H]3[C@@H](CO)N4C(=O)CN(C(=O)c5cnccn5)C[C@H]34)cc2)c1,nt,nt,nt,-2,nt,nt
O=C(Cc1ccc(Br)cc1)OCC(=O)c1ccc[nH]1,31,-2,0,-23*,-2,1
CN1C(=O)c2cc(NC(=O)c3cncs3)ccc2OC[C@H]2O[C@@H](CC(=O)NCC3CC3)CC[C@@H]21,nt,nt,nt,1,nt,nt
O=C1CCc2cc(S(=O)(=O)N3CCCCC3)cc3c2N1CCC3,13,73*,1,-1,-6,4
c1ccc(CCNc2nc(-c3ccccn3)nc3ccccc23)cc1,64*,-3,-2,-53,1,1
Cc1c(C(=O)Nc2nc(-c3ccccn3)cs2)oc2ccccc12,nt,nt,nt,nt,12,nt
O=C(c1ccc(N2C(=O)CCC2=O)cc1)N1CCCSC1=Nc1ccccc1,nt,84*,2,nt,3,-7
C[C@@H]1CN([C@H](C)CO)S(=O)(=O)c2ccc(/C=C/c3ccccc3)cc2O[C@H]1CN(C)C(=O)c1ccncc1,5,-6,-1,-8,2,-2
COc1cccc(-c2ccc([C@H]3[C@H](CO)N4CCCCN(CC5CC5)C[C@@H]34)cc2)c1,-5,127*,-1,2,-30,2
COc1ccc(N2C(=O)C(CC(=O)Nc3ccc(Cl)cc3)N(NC(=O)c3cccc(F)c3)C2=S)cc1 (stereo not drawn),0,-31,2,-17*,-1,-1
C=CCn1c(COc2cccc(C)c2)nnc1SCn1nnc2ccccc2c1=O,nt,-20,-1,-43*,nt,-4
Cc1cccc2sc(N(CCCN(C)C)C(=O)c3ccc4ncsc4c3)nc12,7,-3,-10,0,nt,76*
CCC(=O)N1CC2(C1)CN(Cc1cccc(Cl)c1)[C@@H](CO)c1[nH]c3cc(OC)ccc3c12,nt,nt,nt,-4,nt,nt
O=C(C[C@@H]1CC[C@H]2[C@@H](COC[C@H](O)CN2CCc2ccccc2)O1)NCc1ccc(Oc2ccccc2)cc1,10,-14,-2,-6,2,0
O=C(NN=Cc1ccc2c(c1)OCO2)NN=Cc1ccc2c(c1)OCO2,-7,0,0,-21*,-6,0
O=C(NCc1ccc(F)cc1)[C@H]1[C@H](CO)[C@H]2Cn3c(cccc3=O)[C@@H]1N2Cc1cccnc1,17,-2,3,3,nt,-2
COc1cc(Br)c(CNc2cc(C)ccc2C)cc1OC,0,-2,2,-24*,0,-2

# Source: PubChem BioAssay
